The list is not random: actives were taken first. Their share in the collection is about 3.9%.
697 NFkB inh – inhibitors of the PMA/ionomycin-induced NF-kB reporter in 697 B cells | inhibition, % at 4 µM | 697 B-cell NF-kB luciferase reporter, 16 h | actives 0.33% (n = 330,000) | AID 435022; in the data active means inhibition above about 35%
UPR CHOP act – activators of apoptotic arm of unfolded protein response (CHOP); AID 449763; activation, % at 10 µM; CHO-CHOP luciferase reporter, UPR activation, luminescence; percent of tunicamycin response over DMSO baseline; actives 0.34% (n = 330,000);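 active means at 10 µM dose, activation of 40% or more, normalized to positive control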;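 further: 100% = tunicamycin at 10 µg/mL and 0% = DMSO alone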
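Assay system: CHO cells with stable CHOP pathway luciferase reporter; Buffer or medium: F12 plus 10% serum; Times: 16-18 h cell attachment, then 6 h compound exposure, 37 °C; Signal: luciferase luminescence; Read-out basis: percent activation relative to tunicamycin control; Control set: tunicamycin high control, DMSO low control.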
Jurkat NFkB inh – lowers PMA/ionomycin-induced NF-kB signal in Jurkat cells; AID 435003; inhibition, % at 4 µM; PMA/ionomycin-induced NF-kB luciferase reporter, luminescence; actives 0.53% (n = 330,000); in the data active means inhibition above about 50%
XBP1 UPR activ – adaptive UPR (XBP1) activation; CHO-XBP1 luciferase reporter, IRE1-XBP1 UPR activation, luminescence; percent of tunicamycin response, DMSO as zero; activation, % at 20 µM; actives 0.33% (n = 330,000);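 active means versus positive control, 20 µM dose yields 30% or more activation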;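 further: 100% = tunicamycin at 10 µg/mL and 0% = DMSO only wells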
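Assay system: IRE1-XBP1 luciferase reporter CHO line. Input: 1000 cells/well. Buffer or medium: F12 with 10% serum. Doses: 20 µM, 1% DMSO. Times: overnight seeding at 37 °C, 6 h compound treatment at 37 °C. Technique: Steady-Glo luciferase glow luminescence, 10 min after reagent addition.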
Gli-Sufu block – Gli-Sufu pathway antagonism. inhibition, % at 5 µM. Sufu-KO-LIGHT fibroblasts, Gli luciferase reporter luminescence. AID 588413. actives 0.74% (n = 340,000);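 active means inhibition above about 55%, limit read from the data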;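 further: 0% = DMSO-treated cells and 100% = wells with medium but no cells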
CHOP inhibitor – CHOP inhibition in unfolded protein response. CHO-K1 CHOP-promoter luciferase, tunicamycin-induced, 15-18 h. inhibition, % at 10 µM. actives 3.8% (n = 220,000);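 active means compounds that reduced the stress-induced luciferase reporter signal by more than about 70% of percent inhibition, limit read from the data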;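 further: 0% = tunicamycin plus vehicle and 100% = wells without tunicamycin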
Jurkat NFkB conf – lowers PMA/ionomycin-induced NF-kB signal in Jurkat cells | Jurkat NF-kB luciferase, 16 h | shares compounds with Jurkat NFkB inh | inhibition, % at 4 µM | actives 27% (n = 2,700);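 active means inhibition reaching about 45% at 4 µM in either replicate, limit read from the data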;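 further: plate controls were PMA/ionomycin stimulated DMSO wells for no effect and unstimulated DMSO wells for full effect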
697 NFkB conf – lowers PMA/ionomycin-induced NF-kB signal in 697 B cells; shares compounds with 697 NFkB inh; actives 35% (n = 2,000); 697 B-cell NF-kB luciferase, 16 h; inhibition, % at 4 µM; in the data active means inhibition mostly above about 28%, no sharp cut-off; inactive means mostly below about 22%
* hit, by the source's call.

What do the screens show for `O=C(OCC(=O)N1CCOCC1)c1ccccc1OCc1ccc(Cl)cc1`?
697 NFkB inh: -21; UPR CHOP act: 1; Jurkat NFkB inh: 0; XBP1 UPR activ: 2; Gli-Sufu block: -4

How did COc1cccc(C(C(=O)NC2CCCC2)N(C(=O)CNC(=O)c2ccco2)c2cccnc2)c1 (configuration not stated) do in these assays?
697 NFkB inh: 3; UPR CHOP act: 1; Jurkat NFkB inh: 9; XBP1 UPR activ: 1; Gli-Sufu block: -17

Results for O=C(NCc1ccccc1Br)C1CCCO1 (configuration not stated) ?
697 NFkB inh: 3; UPR CHOP act: 3; Jurkat NFkB inh: 0; XBP1 UPR activ: 0; Gli-Sufu block: -2

What do the screens show for `O=C(CCNS(=O)(=O)c1ccccc1F)OCc1ccccc1Cl`?
697 NFkB inh: 7; UPR CHOP act: 1; Jurkat NFkB inh: 12; XBP1 UPR activ: -4; Gli-Sufu block: 1

How did Cc1ccc(NS(=O)(=O)c2ccc3c(c2)CC(=O)N3)cc1F do in these assays?
697 NFkB inh: 13; UPR CHOP act: 3; Jurkat NFkB inh: -7; XBP1 UPR activ: -2; Gli-Sufu block: -5

How did O=C(Nc1ccc(-c2noc(CCc3ccccc3)n2)cc1)c1ccco1 do in these assays?
697 NFkB inh: -296; UPR CHOP act: 4; Jurkat NFkB inh: -187; XBP1 UPR activ: -1; Gli-Sufu block: -77; CHOP inhibitor: 27; Jurkat NFkB conf: -84; 697 NFkB conf: -184

Results for COc1cc(SC)ccc1C(=O)Nc1nc2ccccc2[nH]1 ?
697 NFkB inh: 92*; UPR CHOP act: -9; Jurkat NFkB inh: 99*; XBP1 UPR activ: -17; Gli-Sufu block: 93*; Jurkat NFkB conf: 98*; 697 NFkB conf: 98*

Results for Cc1c(/C=N/n2cnnc2)c2ccccc2n1CCOc1ccc(Cl)cc1 ?
697 NFkB inh: 19; UPR CHOP act: 0; Jurkat NFkB inh: -6; XBP1 UPR activ: 19; Gli-Sufu block: 4; CHOP inhibitor: 59

How did O=c1oc(-c2ccccc2)nc2sc3c(c12)CCC3 do in these assays?
697 NFkB inh: -6; UPR CHOP act: 6; Jurkat NFkB inh: 14; XBP1 UPR activ: 1; Gli-Sufu block: -15; CHOP inhibitor: -19

How did CN(C)CCCN(C(=O)/C=C/c1cccs1)c1nc2ccc(F)cc2s1 do in these assays?
697 NFkB inh: 12; UPR CHOP act: 2; Jurkat NFkB inh: -9; XBP1 UPR activ: -3; Gli-Sufu block: 11; CHOP inhibitor: -19

How did COc1ccc(S(=O)(=O)Nc2cc(Sc3ncn[nH]3)c(O)c3ccccc23)cc1 do in these assays?
CHOP inhibitor: 18

Results for O=C(COC(=O)c1cc[n+]([O-])cc1)Nc1ccc(Cl)cc1[N+](=O)[O-] ?
697 NFkB inh: 7; UPR CHOP act: 1; Jurkat NFkB inh: 3; XBP1 UPR activ: -3; Gli-Sufu block: 2; CHOP inhibitor: 3

How did CC(C)N(C(=O)[C@H]1C[C@H](CC(=O)NCCCn2ccnc2)C(=O)N2CCc3c([nH]c4cc(CCC(=O)N(C)C)ccc34)[C@]12C)C(C)C do in these assays?
697 NFkB inh: 17; UPR CHOP act: 2; XBP1 UPR activ: 2; Gli-Sufu block: 3

How did COc1ccc(C(=O)/C=C/c2ccc(F)cc2)c(OC(=O)c2ccc([N+](=O)[O-])cc2)c1 do in these assays?
697 NFkB inh: 14; UPR CHOP act: 7; Jurkat NFkB inh: -17; XBP1 UPR activ: 4; Gli-Sufu block: -18; CHOP inhibitor: 29

What do the screens show for `C=CCNc1nc(-c2ccc(Cl)cc2)cs1`?
697 NFkB inh: -151; UPR CHOP act: 4; Jurkat NFkB inh: -157; XBP1 UPR activ: -3; Gli-Sufu block: 6; CHOP inhibitor: 21; Jurkat NFkB conf: -27

What do the screens show for `Cn1cc(/C=C/C(=O)c2ccccc2)c2ccccc21`?
697 NFkB inh: -272; UPR CHOP act: -3; Jurkat NFkB inh: -170; XBP1 UPR activ: -5; Gli-Sufu block: -76; CHOP inhibitor: 30; Jurkat NFkB conf: -41; 697 NFkB conf: -118

What do the screens show for `O=C(O)CCn1nc(-c2ccc(F)cc2)cc(Cc2ccccc2)c1=O`?
697 NFkB inh: 0; UPR CHOP act: -1; Jurkat NFkB inh: 7; XBP1 UPR activ: -3; Gli-Sufu block: 1

How did CCOC(=O)[C@H]1[C@H]2COc3ccc(Cl)cc3[C@@H]2N2C(=O)c3ccc(Cl)cc3NC(=O)[C@@]12C do in these assays?
697 NFkB inh: 26; UPR CHOP act: 0; Jurkat NFkB inh: 20; XBP1 UPR activ: 6; Gli-Sufu block: 10

What do the screens show for `O=C(OCCOc1cccc(Cl)c1)c1ccc2ncsc2c1`?
697 NFkB inh: 2; UPR CHOP act: 3; Jurkat NFkB inh: 0; XBP1 UPR activ: 2; Gli-Sufu block: -6

What do the screens show for `COc1ccc(CCn2c(N)c(C(=O)NCc3ccco3)c3nc4ccccc4nc32)cc1`?
697 NFkB inh: -47; UPR CHOP act: 2; Jurkat NFkB inh: 43; XBP1 UPR activ: -1; Gli-Sufu block: -2; CHOP inhibitor: 15

Results for COc1ccc(C(=O)/C(C#N)=N/Nc2ccc([N+](=O)[O-])cc2)cc1 ?
697 NFkB inh: 53*; UPR CHOP act: 2; Jurkat NFkB inh: 60*; XBP1 UPR activ: 16; Gli-Sufu block: 69*; CHOP inhibitor: 57; Jurkat NFkB conf: 59*; 697 NFkB conf: 11

What do the screens show for `CCOC(=O)c1ccc(NC(=S)N(CCCN2CCN(CC)CC2)Cc2cccs2)cc1`?
697 NFkB inh: -27; UPR CHOP act: 2; Jurkat NFkB inh: -10; XBP1 UPR activ: 0; Gli-Sufu block: 3; CHOP inhibitor: 27

How did Cc1cc(Cl)c(S(=O)(=O)N2CCN(c3ccc(F)cc3)CC2)cc1OCC(=O)NC1CCCCC1 do in these assays?
697 NFkB inh: 98*; UPR CHOP act: 1; Jurkat NFkB inh: 65*; XBP1 UPR activ: 0; Gli-Sufu block: 58*; CHOP inhibitor: 68; Jurkat NFkB conf: 75*; 697 NFkB conf: 92*

What do the screens show for `CCc1cc2c(=O)c(-c3ccc4c(c3)OCCO4)coc2cc1OC(=O)c1ccco1`?
697 NFkB inh: -360; UPR CHOP act: 1; Jurkat NFkB inh: -223; XBP1 UPR activ: 1; Gli-Sufu block: -121; CHOP inhibitor: 21; Jurkat NFkB conf: -129; 697 NFkB conf: -407

Results for Cc1csc(NC(=O)CSc2nnc(-c3ccoc3C)o2)n1 ?
697 NFkB inh: -84; UPR CHOP act: -1; Jurkat NFkB inh: -24; XBP1 UPR activ: 1; Gli-Sufu block: -30; CHOP inhibitor: -41

Assay outcomes as filed in PubChem.
